Laboratory results from ChEMBL document CHEMBL1141306, “ES-242 derivatives and cycloheptapeptides from Cordyceps sp. strains BCC 16173 and BCC 16176” (J Nat Prod, 2007).
Non-standard residues stand in square brackets, D forms with d. Residues, ends and D or L forms follow the SMILES beside them. NMeY = CN[C@@H](Cc1ccc(O)cc1)C(=O)O; dNMeF = CN[C@H](Cc1ccccc1)C(=O)O; Sar = CNCC(=O)O

What was measured:
Plasmodium falciparum [1] = experiment: Antimalarial activity against multidrug-resistant Plasmodium falciparum K1 at 10 ug/mL; format: functional
How it was run: (§1)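 Multidrug-resistant P. falciparum K1 cultures assayed by microculture radioisotope technique (Desjardins method). IC50 determined, and percent inhibition measured at a single concentration of 10 µg/mL.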

Plasmodium falciparum [2] = experiment: Antimalarial activity against multidrug-resistant Plasmodium falciparum K1; format: functional, organism-based; how it was run: as §1
KB = experiment: Cytotoxicity against human KB cells; format: functional, cell-based
How it was run: (§2)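 Colorimetric cytotoxicity assay on KB (oral epidermoid carcinoma), BC (breast cancer), NCI-H187 (small cell lung cancer) and Vero (African green monkey kidney fibroblast) cells. Values reported as IC50 (µM).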

[3] = Cytotoxicity against human BC cells; format: functional, cell-based; how it was run: as §2
NCI-H187 = experiment: Cytotoxicity against human NCI-H187 cells; format: functional, cell-based; how it was run: as §2
Vero = experiment: Cytotoxicity against african green monkey Vero cells; format: cell-based; details: Chlorocebus sabaeus; how it was run: as §2

Row | SMILES | inhibition at 10 µg/mL (Plasmodium falciparum [1]) | IC50 (Plasmodium falciparum [2]) | further results
1 | COc1cc(OC)c2c(O)c3c(c(-c4c5c(c(O)c6c(OC)cc(O)cc46)CO[C@@H](C)[C@H]5O)c2c1)[C@H](O)[C@H](C)OC3 | < 50% | – | –
2 | COc1cc(OC)c2c(O)c3c(c(-c4c(O)cc(OC)c5c(O)c6c(cc45)[C@H](O)[C@H](C)OC6)c2c1)[C@H](O)[C@H](C)OC3 | – | 3.3 µM | –
3 | COc1cc(OC)c2c(O)c3c(c(-c4c5c(c(O)c6c(OC)cc(OC)cc46)CO[C@@H](C)[C@H]5OC(C)=O)c2c1)[C@H](OC(C)=O)[C@H](C)OC3 | – | 3.3 µM | –
4 | COc1cc(OC)c2c(O)c3c(c(-c4c5c(c(O)c6c(OC)cc(O)cc46)CO[C@@H](C)[C@H]5OC(C)=O)c2c1)[C@H](OC(C)=O)[C@H](C)OC3 | < 50% | – | –
5 | COc1cc(OC)c2c(O)c3c(c(-c4c5c(c(O)c6c(OC)cc(OC)cc46)CO[C@@H](C)[C@H]5O)c2c1)[C@H](O)[C@H](C)OC3 | < 50% | 8.1 µM | –
6 | COc1cc(OC)c2c(O)c3c(c(-c4c(OC)cc(OC)c5c(O)c6c(cc45)[C@H](O)[C@H](C)OC6)c2c1)[C@H](O)[C@H](C)OC3 | < 50% | 12 µM | –
7 | CC[C@H](C)[C@@H]1NC(=O)[C@H](Cc2ccc(O)cc2)N(C)C(=O)[C@H](Cc2ccccc2)NC(=O)CN(C)C(=O)[C@@H]2CCCN2C(=O)[C@@H](Cc2ccccc2)N(C)C(=O)[C@H](CC(C)C)NC1=O [CORDYHEPTAPEPTIDE A] (cyclo(F[NMeY]IL[dNMeF]P[Sar])) | – | 3.8 µM | IC50 (KB): 0.78 µM; IC50 [3]: 0.2 µM; IC50 (NCI-H187): 0.18 µM; IC50 (Vero): 14 µM
